Shown are actives, neighbours in structure and some others; about 3.3% of the full set was active somewhere.
M18AAP inhibitor = PfM18AAP enzyme inhibition; recombinant PfM18AAP, H-Glu-NHMec fluorogenic cleavage; inhibition, % at 7.35 µM; 290,000 tested, 1.2% active;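 active = inhibition above the campaign mean inhibition over all tested compounds plus 3 SD, cut at about 28% in these data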
sPLA2-III inh = Blocks human group III sPLA2 activity | Q9NZ20 | QFRET BODIPY PC-A2 liposome hydrolysis, fluorescence | inhibition, % at 12.2 µM | 370,000 tested, 0.56% active;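 active = inhibition above mean plus 3 SD of compounds lying within the high and low control bounds, cut at about 19% in these data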
Lipid droplet = modulators of hepatic lipid droplet formation; AML12 mouse hepatocytes, oleate lipid droplets, BODIPY imaging; AID 1656; 240,000 tested, 0.4% active; inhibition, % at 6.5 µM;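 active = lipid droplet intensity inhibited by at least 50%, with more than 500 cells counted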
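material = mouse AML12 hepatocyte cell line, fixed after treatment | also added = 100 µM oleic acid challenge | doses = compound at 6.5 µM only | schedule = overnight exposure | technique = Image-based BODIPY and DAPI two-channel analysis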
Arrestin-AP2 inh = human beta-arrestin and AP2 interaction inhibition | AID 504490 | FITC-arrestin peptide / GST-AP2 beads, flow cytometry; AP2 beta2 appendage carries R879A mutation | inhibition, % at 10 µM | 340,000 tested, 0.31% active;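 active = inhibition above a set limit, near 3 SD of compounds lacking own fluorescence, cut at about 54% in these data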
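Material – AP2 appendage R879A on GSH beads · Buffer or medium – PBS with 0.05% Tween 20 and 0.1% BSA · Probe or stimulus – fluorescein-tagged arrestin peptide at 50 nM final · Incubation – compound with beads 12 min RT, then probe 1 h RT · Detection – high-throughput flow cytometry of beads, ex 488, em 535 nm · Evaluation – percent response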
m5-HT2A agonist = activates the mouse 5-HT2A serotonin receptor; P35363; CHO-K1 mHTR2A beta-arrestin complementation, luminescence; percent of 30 µM serotonin response; activation, % at 7.6 µM; 360,000 tested, 0.66% active; AID 624169;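 active = activation above a run cutoff, the mean activation of all tested compounds plus 3 SD, cut at about 14% in these data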
Target sequence (P35363 whole entry, looked up): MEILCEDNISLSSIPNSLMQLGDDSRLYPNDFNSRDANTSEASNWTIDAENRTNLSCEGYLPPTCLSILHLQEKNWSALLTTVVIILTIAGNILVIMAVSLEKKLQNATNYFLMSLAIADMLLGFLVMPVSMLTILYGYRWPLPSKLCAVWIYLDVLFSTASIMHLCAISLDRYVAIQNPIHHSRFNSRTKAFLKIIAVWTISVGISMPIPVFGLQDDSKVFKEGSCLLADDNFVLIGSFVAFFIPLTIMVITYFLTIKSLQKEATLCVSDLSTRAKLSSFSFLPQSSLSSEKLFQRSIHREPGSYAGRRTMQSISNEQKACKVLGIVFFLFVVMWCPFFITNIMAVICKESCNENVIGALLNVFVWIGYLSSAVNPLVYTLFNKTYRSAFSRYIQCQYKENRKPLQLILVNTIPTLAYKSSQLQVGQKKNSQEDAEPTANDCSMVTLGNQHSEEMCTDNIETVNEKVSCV
NRP1-CendR mod = alters CendR peptide binding to human NRP-1 | O14786 | FAM-RPARPAR peptide binding to NRP-1, fluorescence polarization | inhibition, % at 25 µM | 360,000 tested, 0.85% active | AID 602438;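 active = inhibition or corrected inhibition above about 18%, plus a signal ratio from 0.5 to 1.5, limit read from the data, passing the limit was not always enough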
Arr-AP2 CP1 = human beta-arrestin and AP2 interaction inhibition, cherry pick; GST-AP2 beads, FITC arrestin peptide binding, flow cytometry; GST-fused beta2-adaptin appendage, R879A mutant; 1,300 tested, 2% active; inhibition, % at 10 µM; shares compounds with Arrestin-AP2 inh;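 active = inhibition above a set limit, roughly 3 SD of non-fluorescent compound noise, cut at about 38% in these data; inactive = inhibition at or below that limit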;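 note: loss of bead fluorescence from 50 nM FITC arrestin peptide bound to appendage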
GST GSH counter = GST-GSH bead binding interference, counter-screen; GST-fluorescein binding to GSH beads, fluorescence; inhibition, % at 10 µM; 1,300 tested, 2% active; shares compounds with Arrestin-AP2 inh;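 active = inhibition above 50%, about 3 SD of the inhibition seen with non-fluorescent compounds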;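 note: fluorescein maleimide labelled GST captured on 4 micron glutathione beads; higher means more loss of bead fluorescence from quenching or blocked binding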
MOR ag counter = OPRM1 agonism in mouse HTR2A counterscreen; activation, % at 9.3 µM; shares compounds with m5-HT2A agonist; U2OS OPRM1 beta-arrestin PathHunter, luminescence; DMSO 0%, DAMGO 9.3 µM 100%; 2,300 tested, 5.3% active; AID 624380;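 active = mean activation above the mean of DMSO-only wells plus 3 SD, cut at about 0.5% in these data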
m5-HT2A ag conf = mouse HTR2A agonism confirmed | shares compounds with m5-HT2A agonist | CHO-K1 PathHunter beta-arrestin recruitment, luminescence; DMSO 0%, 30 µM serotonin 100% | activation, % at 7.6 µM | 2,300 tested, 19% active;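 active = mean activation across triplicates above the hit threshold derived in the original primary screen, cut at about 15% in these data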
hGIII sPLA2 conf = human GIII-sPLA2 inhibition, confirmation; shares compounds with sPLA2-III inh; recombinant hGIII-sPLA2, BODIPY PC-A2 QFRET fluorescence; 2,000 tested, 34% active; AID 743280; inhibition, % at 12.2 µM;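 active = mean inhibition across triplicates above the hit cutoff set in the earlier primary screen, cut at about 19% in these data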
535nm interf = counter-screen for HGIII-sPLA2 inhibitors: 535nm fluorescence interference. 2,000 tested, 8.5% active. AID 743282. shares compounds with sPLA2-III inh. inhibition, % at 12.2 µM. BODIPY FL product fluorescence interference, QFRET;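 active = average inhibition above the solvent-only control mean plus 3 SD, cut at about 6% in these data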
A number is an active result; i = inactive; nt = no result shown.

SMILES	M18AAP inhibitor	sPLA2-III inh	Lipid droplet	Arrestin-AP2 inh	m5-HT2A agonist	NRP1-CendR mod	MOR ag counter	m5-HT2A ag conf	others
Cc1cc(C(=O)COc2ccc3ccc(=O)oc3c2)c(C)n1Cc1cccs1	i	21	i	94	i	i	nt	nt	Arr-AP2 CP1=i;GST GSH counter=i;hGIII sPLA2 conf=i;535nm interf=i
CCN(CC(=O)Nc1ccc2c(c1)OCCO2)C(=O)CC(NC(C)=O)c1ccccc1 (configuration not stated)	nt	i	nt	i	18	i	i	i
Cc1cccc(NC(=O)CN(c2ccc(C(C)C)cc2)S(=O)(=O)c2c(C)nn(C)c2C)n1	i	i	nt	i	16	i	i	i
FC(F)(F)c1cccc(CN2CCN(c3ncccn3)CC2)c1	nt	i	nt	i	20.5	i	i	65.9
CCOc1ccc(/C=N/NC(=O)C(=O)NCc2ccco2)cc1	i	20	i	102	i	i	nt	nt	Arr-AP2 CP1=i;GST GSH counter=i;hGIII sPLA2 conf=i;535nm interf=i
Cn1c(=O)n(C)c2cc(N3CCCC3)c(NC(=O)c3cccc(F)c3)cc21	i	i	i	i	i	i	nt	nt	Arr-AP2 CP1=i;GST GSH counter=i
O=[N+]([O-])c1cccc(CN2CCN(c3ncccn3)CC2)c1	i	i	i	i	14.6	i	i	59.5
CCN(CC(=O)Nc1ccc(NC(C)=O)cc1)C(=O)c1ccc(N2CCC(C)CC2)c([N+](=O)[O-])c1	nt	i	nt	i	i	i	nt	nt
Fc1cccc(Cc2c(-c3cccc(Cl)c3)nc3ccc(Cl)cn23)c1	nt	i	nt	nt	i	i	nt	nt
c1ccc(OCCn2c(-c3ccco3)nc3ccccc32)cc1	i	i	nt	i	i	i	nt	nt
O=C(CCS(=O)(=O)c1ccccc1)NC1CCCCC1	i	i	i	i	i	i	nt	nt
COc1cccc(-n2c(SCC(N)=O)nc3c([nH]c4ccccc43)c2=O)c1	i	i	i	i	i	i	nt	nt
CC1(Cc2cc(Cl)ccc2C(F)(F)F)C(=O)Nc2cc(C(F)(F)F)ccc21 (configuration not stated)	nt	i	nt	nt	15	i	i	i
CCCN1C(=O)C(=O)c2cc(C)ccc21	nt	i	nt	i	i	i	nt	nt
CCN1CCN(C(=O)NS(=O)(=O)c2ccc(C)cc2)CC1	i	i	i	i	i	i	nt	nt
COc1ccc(NC(=O)Nc2cnccn2)c(OC)c1	i	i	i	i	i	i	nt	nt	Arr-AP2 CP1=i;GST GSH counter=i
CCN(CC(=O)NC1CC1)S(=O)(=O)c1ccc(C)cc1	i	i	i	i	15	i	i	i
NC(=O)CC(NC(=O)c1ccccc1)c1ccc(NC2CCCCCCC2)c([N+](=O)[O-])c1 (configuration not stated)	i	i	nt	i	19	i	i	i
c1ccc(Cc2nnc(Sc3ccccc3)c3ccccc23)cc1	i	i	nt	i	26	i	i	i
Cc1ccc(NC(=O)Nc2cnccn2)cc1C	i	i	i	i	i	i	nt	nt	Arr-AP2 CP1=i;GST GSH counter=i
Cc1csc(=O)n1CC(=O)OCc1nnc(-c2ccccc2)o1	nt	i	nt	i	21	i	i	i
Cc1cc(NC(=O)C2CCCC2)n(-c2nc3ccccc3[nH]2)n1	i	i	nt	i	i	i	nt	nt
FC(F)(F)c1cccc(CN2CCCCCC2)c1	i	i	i	i	i	i	nt	nt
O=C(c1ccc(NS(=O)(=O)c2ccccc2)cc1)N1CCCCCC1	i	i	i	i	17	i	i	i
O=C(OCC(=O)N(CCc1ccccc1)Cc1ccccc1)c1cccc(S(=O)(=O)N2CCOCC2)c1	nt	i	nt	i	i	i	nt	nt
SMILES	M18AAP inhibitor	sPLA2-III inh	Lipid droplet	Arrestin-AP2 inh	m5-HT2A agonist	NRP1-CendR mod	MOR ag counter	m5-HT2A ag conf	others
Cc1ccccc1NS(=O)(=O)c1ccc(C(=O)N2CCN(S(=O)(=O)c3ccccc3)CC2)cc1	nt	i	nt	i	15	i	i	i
COc1ccc(-n2ncc3c(=O)n(CC(=O)N(C(C)C)C(C)C)cnc32)cc1	i	i	nt	i	37	i	i	i
C=CCN(Cc1ccc(OC)c(OC)c1)C(=O)c1cc2cc(F)ccc2[nH]1	i	i	i	i	20	i	i	i
OCC1(Cc2cccc(C(F)(F)F)c2)CCN(Cc2cc3ccccc3o2)CC1	i	i	i	i	24.3	i	i	64.0
O=c1[nH]n(Cc2ccccc2)c2ccccc12	i	20	i	59	i	i	nt	nt	Arr-AP2 CP1=i;GST GSH counter=i;hGIII sPLA2 conf=i;535nm interf=i
CC(=O)/C(=N\Nc1cccc(Cl)c1)Sc1nnc(-c2ccccc2)n1-c1ccccc1	i	20	i	105	i	i	nt	nt	Arr-AP2 CP1=i;GST GSH counter=i;hGIII sPLA2 conf=i;535nm interf=i
COc1ccc(C(=O)NCCNC(=O)c2ccc(C)nc2)cc1	i	i	i	i	i	i	nt	nt
CCCc1ccc(-c2cc(NC(=O)Cc3c(C)[nH]c4ccccc34)ccc2Nc2cccnc2)cc1	nt	i	nt	nt	nt	nt	nt	nt
COc1ccc(C)cc1NC(=O)Nc1cnccn1	i	i	i	i	i	i	nt	nt	Arr-AP2 CP1=i;GST GSH counter=i
Cc1nc2cc(Oc3nc(NCCN(C)C)nc4ccsc34)ccc2s1	nt	i	nt	nt	34	i	i	i
CC1CC(C)CN(C(C(=O)NC2CCCCC2)c2ccnc3ccccc23)C1 (configuration not stated)	nt	i	nt	nt	i	i	nt	nt
CN(CC(=O)Nc1cccc(F)c1)C(=O)CC1CCCCC1	nt	i	nt	i	i	i	nt	nt
c1ccc(Oc2ncnc3ccccc23)cc1	nt	i	nt	i	16	i	i	i
O=C(Nc1ccc(Cl)cc1)Nc1cnccn1	i	i	i	i	i	i	nt	nt	Arr-AP2 CP1=i;GST GSH counter=i
Cc1ccc(C)c(S(=O)(=O)NCc2ccc(C(=O)N3CCN(c4ccccc4)CC3)cc2)c1	i	i	i	i	i	i	nt	nt

Assay outcomes: PubChem, several laboratories
